This is a sample that favours compounds with a hit; in the whole collection about 2.3% have one here.
TRPC6 activator – mouse TRPC6 channel activation | HEK293-TRPC6 membrane potential dye fluorescence; active compounds read high | B-score at 10 µM | 310,000 tested, 0.13% active | AID 2550 | Q61143;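 active means B-score of the integrated fluorescence ratio above library mean plus 3 SD, and starting fluorescence ratio within library mean plus 5 SD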;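 further: higher score means more depolarization so channel activation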
TRPC4 PAM – allosterically enhances the mouse TRPC4 cation channel | Q9QUQ5 | HEK293 TRPC4beta/mu-opioid, DAMGO EC20, Fluo-4 Ca2+ flux; active compounds read high | B-score at 10 µM | 310,000 tested, 0.42% active;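 active means B-score of calcium response area above 5 SD of library B-scores, with initial fluorescence ratio within 5 SD of library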;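 further: B-score of integrated fluorescence ratio over time as area under calcium response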
Target sequence (Q9QUQ5 whole entry, looked up): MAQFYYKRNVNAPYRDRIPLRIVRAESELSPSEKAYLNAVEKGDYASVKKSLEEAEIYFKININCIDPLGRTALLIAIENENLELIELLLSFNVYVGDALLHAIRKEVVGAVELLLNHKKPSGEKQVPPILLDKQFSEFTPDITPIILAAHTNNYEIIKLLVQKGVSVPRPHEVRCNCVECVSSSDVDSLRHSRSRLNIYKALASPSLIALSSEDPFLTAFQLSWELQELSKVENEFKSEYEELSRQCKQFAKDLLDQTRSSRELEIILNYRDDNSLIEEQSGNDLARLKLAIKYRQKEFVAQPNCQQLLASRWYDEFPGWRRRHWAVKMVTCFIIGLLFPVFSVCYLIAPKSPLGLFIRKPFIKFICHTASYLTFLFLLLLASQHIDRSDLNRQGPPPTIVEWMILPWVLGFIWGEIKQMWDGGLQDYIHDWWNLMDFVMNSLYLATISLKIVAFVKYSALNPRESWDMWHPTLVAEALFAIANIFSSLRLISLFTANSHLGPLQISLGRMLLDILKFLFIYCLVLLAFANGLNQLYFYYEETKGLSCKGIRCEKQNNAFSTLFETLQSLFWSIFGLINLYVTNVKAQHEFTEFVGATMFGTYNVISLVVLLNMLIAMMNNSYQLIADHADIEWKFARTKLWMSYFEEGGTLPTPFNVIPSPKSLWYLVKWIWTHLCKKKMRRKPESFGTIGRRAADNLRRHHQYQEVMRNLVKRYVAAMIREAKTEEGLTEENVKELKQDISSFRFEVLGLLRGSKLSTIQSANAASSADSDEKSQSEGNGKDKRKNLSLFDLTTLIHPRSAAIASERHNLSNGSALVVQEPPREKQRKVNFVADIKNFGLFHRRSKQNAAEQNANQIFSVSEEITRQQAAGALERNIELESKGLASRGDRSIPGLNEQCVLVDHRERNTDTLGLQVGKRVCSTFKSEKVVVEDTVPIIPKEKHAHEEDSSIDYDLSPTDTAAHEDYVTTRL
TRPC4 act – TRPC4 (mouse) channel activation. Q9QUQ5. HEK293 TRPC4beta/mu-opioid, Fluo4 calcium fluorescence; active compounds read high. B-score at 10 µM. 310,000 tested, 0.49% active;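 active means B-score above 5 SD of library B-scores, and initial fluorescence ratio not above library mean plus 5 SD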;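 further: positive B-score marks a calcium rise read as TRPC4 activation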
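Material: HEK293 stable line with TRPC4beta plus mu-opioid receptor; technique: Fluo4 calcium-sensitive dye fluorescence, kinetic, 1 Hz baseline; timing: Fluo4 dye loading 45 min at room temperature, 110 s recording; controls: assay buffer as low control, maximal DAMGO as high control; read-out: integrated baseline-normalised fluorescence ratio, converted to per-well B score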
TRPC6 inhibitor – mouse TRPC6 channel inhibition; Q61143; HEK293-TRPC6, membrane potential dye, ACh-evoked depolarization; active compounds read low; B-score at 10 µM; 310,000 tested, 1.1% active; AID 2553;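 active means B-score under library mean minus 3 SD, initial fluorescence not abnormally high, positive integrated signal ratio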;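 further: B-score derived from integrated fluorescence ratio over the kinetic read; more negative B-score means stronger inhibition of depolarization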
TRPC4 inh – TRPC4 (mouse) channel inhibition | B-score at 10 µM | Q9QUQ5 | 300,000 tested, 0.39% active | HEK293 TRPC4beta/mu-opioid, DAMGO-evoked Fluo4 calcium flux; active compounds read low | AID 2247;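 active means B-score over 3 SD under the library average, no early fluorescence shift, positive overall ratio signal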
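Material: HEK293 cells with stable TRPC4beta plus mu-opioid receptor expression / Probe or stimulus: DAMGO in two steps, submaximal then maximal / Compound: single concentration per test compound / Technique: kinetic Fluo4 fluorescence imaging of calcium influx / Read-out: per-well B score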
TRPC4 sel inh 2 – second check of whether TRPC6 inhibitors also affect mouse TRPC4 | shares compounds with TRPC6 inhibitor | HEK293 TRPC4/MOR, membrane potential dye fluorescence; channel activated by saturating DAMGO dose | inhibition, % at 10 µM | 920 tested, 42% active | AID 2776;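 active means compounds whose fluorescence signal differed from control wells by over 3 SD, either direction, in both duplicate plates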
TRPC4 spec – mouse TRPC4 off-target activity of TRPC6 inhibitors; shares compounds with TRPC6 inhibitor; 920 tested, 61% active; activity change, negative = inhibition, % at 10 µM; HEK293 TRPC4/mu-opioid, membrane potential fluorescence;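 active means rise or fall in signal beyond 3 SD of buffer-only wells in both replicate plates, either sign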;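 further: integrated kinetic ratio of fluorescence range over baseline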
HEK293 MPD ctr 2-1 – second check of TRPC6 inhibitor effects in parental HEK293 cells; shares compounds with TRPC6 inhibitor; parental HEK293 membrane potential dye fluorescence; maximal acetylcholine challenge after compound addition; signal change vs control, % at 10 µM; 920 tested, 31% active; AID 2779;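 active means membrane potential signal moving either way by over 3 SD of the maximum-effect control, in both duplicate plates, meaning non-specific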
HEK293 MPD ctr-1 – checks TRPC6 inhibitor effects in parental HEK293 cells; shares compounds with TRPC6 inhibitor; membrane potential signal change, % at 10 µM; 920 tested, 60% active; AID 2780; parental HEK293 membrane potential dye fluorescence;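 active means membrane potential signal shifting up or down by more than 3 SD of buffer-only wells, on both duplicate plates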
HEK293 MPD ctr-2 – parental HEK293 nonspecific activity of TRPC6 modulators; 2,400 tested, 51% active; shares compounds with TRPC6 inhibitor; membrane potential dye fluorescence; membrane potential signal change, % at 10 µM;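 active means membrane potential signal moves up or down beyond 5 SD from buffer-only wells, on both duplicate plates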
HEK293 MPD ctr 2-2 – second counter-screen for TRPC6 modulators: effect in parental HEK293 cells; shares compounds with TRPC6 inhibitor; membrane potential dye fluorescence; after compound, maximal acetylcholine stimulation; inhibition, % at 10 µM; 2,400 tested, 14% active; AID 488926;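 active means membrane potential signal drops by more than 5 SD from the mean control signal, in both duplicate plates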;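 further: plate controls were acetylcholine ECmax control wells for no effect and buffer only wells for full effect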
TRPC4/MOR mod – mouse TRPC4 off-target activity of TRPC6 modulators | shares compounds with TRPC6 inhibitor | 2,400 tested, 69% active | percent change from control (negative = decrease, positive = increase), % at 10 µM | AID 488927 | HEK293 TRPC4/mu-opioid, membrane potential fluorescence;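 active means membrane potential signal moved up or down beyond 5 SD of buffer control wells, in both duplicate plates, actives on both sides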;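 further: plate controls were assay buffer wells for no effect and DAMGO maximal-effect wells for full effect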
TRPC4 ctr inh 2 – mouse TRPC4 off-target activity of TRPC6 modulators, second screen | shares compounds with TRPC6 inhibitor | HEK293 TRPC4/mu-opioid, membrane potential dye fluorescence; stimulated with maximal-effect DAMGO | inhibition, % at 10 µM | 2,400 tested, 55% active;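 active means drop in membrane potential signal beyond 5 SD of the control wells in both duplicate plates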;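 further: TRPC4 counter screen for TRPC6 hits run under conditions tuned for TRPC6 not TRPC4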
TRPC6 block conf – confirmation of mouse TRPC6 inhibitors; inhibition, % at 10 µM; shares compounds with TRPC6 inhibitor; HEK293-TRPC6, membrane potential dye, ACh-evoked depolarization; 3,300 tested, 43% active; AID 488960;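 active means fluorescence ratio falls more than 5 SD below the full-stimulation control mean, in both duplicate runs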;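 further: integrated fluorescence ratio of peak minus minimum over baseline after agonist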
TRPC6 act confirm – mouse TRPC6 activator confirmation; shares compounds with TRPC6 inhibitor; HEK293-TRPC6 membrane potential dye fluorescence, FDSS; activation, % at 10 µM; 2,800 tested, 11% active; AID 488961;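 active means ratio signal rise beyond 5 SD above unstimulated control wells' mean, seen in both duplicate runs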;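 further: plate controls were buffer EC0 wells for no effect and acetylcholine ECmax response for full effect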
* hit, by the source's call; i = inactive; . = no result given; + = active, no number.

SMILES | TRPC6 activator | TRPC4 PAM | TRPC4 act | TRPC6 inhibitor | TRPC4 inh | HEK293 MPD ctr-2 | HEK293 MPD ctr 2-2 | TRPC4/MOR mod | TRPC4 ctr inh 2 | TRPC6 block conf | TRPC6 act confirm | others
Cc1ccc(-c2nnn(CC(=O)N3CCN(c4ccccc4)CC3)n2)o1 | i | i | i | -5.34* | i | i | i | i | i | i | i
CCN1CCN(c2cc(C)c3cc(NC(=O)c4ccc(Br)o4)ccc3n2)CC1 | i | i | i | -5.45* | -6* | i | i | -11.5%* | 42.5%* | i | i
COC(=O)/C(=C\C=C\c1ccccc1)NC(=O)c1ccccc1 | i | i | i | i | i | . | . | . | . | . | .
CCCn1c(NCc2ccc3c(c2)OCO3)nc2ccccc21 | i | i | i | -5.24* | i | i | i | 8.0%* | 73.5%* | 44.0%* | i
COc1cc(OC)c(C(=O)Nc2ccncc2)cc1OC | i | i | i | -5.09* | i | i | 72.5%* | -8.5%* | 36.0%* | 45.5%* | i
O=C(NC1CCN(Cc2ccccc2)CC1)c1cccc(S(=O)(=O)Nc2ccc(Br)cc2)c1 | i | i | i | i | i | . | . | . | . | . | .
COc1ccc(NC(=O)CN(C)C(=O)c2cc(C)on2)cc1 | i | i | i | -5.72* | i | i | i | i | i | i | i
Fc1ccc(Nc2nnc(C(F)(F)F)s2)cc1Cl | i | i | i | -8.78* | i | . | . | . | . | 61.0%* | i | TRPC4 sel inh 2=i;TRPC4 spec=i;HEK293 MPD ctr 2-1=i;HEK293 MPD ctr-1=i
O=c1[nH]ncc(NCCc2ccccc2)c1Cl | i | i | i | i | i | . | . | . | . | . | .
CCCC(=O)Nc1c(C(=O)OCC)[nH]c2ccccc12 | i | i | i | i | i | . | . | . | . | . | .
Cc1ccc([N+](=O)[O-])c(OCCCN2CCC(Cc3ccccc3)CC2)c1 | i | i | i | -5.17* | i | i | i | i | 73.0%* | 53.0%* | i
CCCc1cc(C(=O)Cc2ccc(F)cc2)c(O)cc1O | i | i | i | i | i | . | . | . | . | . | .
O=C(NCCCN1CCCC1)c1ccc2c(c1)N(Cc1cccc(Cl)c1)C(=O)c1ccccc1S2=O (stereo unspecified) | i | i | i | i | i | . | . | . | . | . | .
CCOc1ccc(NC(=O)CC2C(=O)N(CC)C(=S)N2CCNC(C)=O)cc1 (stereo unspecified) | i | i | i | -5.5* | i | i | i | i | i | i | i
Cc1cc(Br)ccc1OCCCCNC(C)(C)C | i | i | i | i | i | . | . | . | . | . | .
COc1ccc(-c2cc(C(F)(F)F)n3nc(C(=O)N4CCN(C(=O)c5ccco5)CC4)cc3n2)cc1 | i | i | i | i | i | . | . | . | . | . | .
CC1=CC(=C(C#N)c2nc3ccccc3s2)C=C(C)N1CC1CCCO1 (stereo unspecified) | i | i | i | -9.84* | i | 485.5%* | i | -92.5%* | i | i | i
Oc1ccccc1Oc1ncc(Br)c(Cl)n1 | i | i | i | i | i | . | . | . | . | . | .
NS(=O)(=O)c1ccc(CCNC(=O)COC(=O)/C=C/c2ccc(Cl)cc2)cc1 | i | i | i | -5.42* | i | i | i | i | i | i | i
CN1CCN(S(=O)(=O)c2ccc(NC(=O)c3cccc(F)c3)cc2)CC1 | i | i | i | i | i | . | . | . | . | . | .
CN(C)S(=O)(=O)c1cccc(C(=O)Nc2ccc(S(=O)(=O)N3CCCC3)cc2)c1 | i | i | i | -5.24* | . | i | i | i | i | i | i
CC1CCN(C(=O)CN(Cc2ccccc2)S(C)(=O)=O)CC1 | i | i | i | i | i | . | . | . | . | . | .
CC1(C)CC(=O)C2=C(C1)OC(N)=C(C#N)C2c1cn(-c2ccccc2)nc1-c1ccc(F)cc1 (stereo unspecified) | i | i | i | i | i | . | . | . | . | . | .
Cc1ccc(C)c(N2CCN(C(=O)CCCOc3cc(=O)n(C)c4ccccc34)CC2)c1 | i | i | i | -6.23* | i | 139.0%* | i | 30.5%* | i | 55.0%* | .
COc1ccccc1OCC(=O)Nc1ccccn1 | i | i | i | i | i | . | . | . | . | . | .
Cc1cccc(Nc2cc(C)nc3ccccc23)c1 | i | i | i | -6.03* | i | -139.5%* | 59.5%* | -26.0%* | 73.0%* | 66.0%* | i
Cc1ccc(C)c2nc3sc(C(=O)N4CCOCC4)c(N)c3cc12 | 32.7* | i | 74* | -8.65* | i | 898.5%* | i | 128.5%* | i | i | 78.5%*
CCCCC1(C)OC(=O)C(=Cc2ccc(N(CC)CC)cc2)C(=O)O1 (stereo unspecified) | 35.7* | i | i | i | i | + | i | 185.5%* | i | i | 368.0%*
CN1CCN(CC(=O)Nc2c(C(=O)c3ccccc3)oc3ccccc23)CC1 | i | i | i | i | i | . | . | . | . | . | .
CCOC(=O)c1cnc2ccc(OCC)cc2c1NCCCN1CCOCC1 | i | i | i | -6.07* | i | i | 80.0%* | 21.0%* | 34.0%* | 42.0%* | i
